Measurements as given in publication PMC9931008 (Journal of Food and Drug Analysis, 2022).
Read-outs that look alike come from different tables or passages of the source. Each block holds one compound with its values, some of them ahead of it.

Tests used:
[1] = system: nifedipine oxidation (NFO) activity; assay type: in vitro ADME, rat; conditions: rat, probe nifedipine; for IC50: rat hepatic (liver) microsomes, IC50, NFO activity, Liver, ingredient, 10-min NADPH-fortified pre-incubation; for inhibition at 100 µM: rat hepatic and intestinal microsomes
[2] = cited from earlier work; for Cmax: read-out: Cmax levels of plasma, rats orally treated with a single dose of 8 g/kg lyophilized SMS
[3] = rat plasma; nifedipine 3 mg/kg oral; control group (water)
human CYP3A4 [4] = biological target: T1, human CYP3A4 (Homo sapiens, UniProt P08684, S18F); assay type: in vitro ADME; conditions: for Ratio IC50(+)/IC50(−): IC50 shift after 10-min pre-incubation; for IC50: NFO activity; for Predicted threshold of unbound inhibitor concentration causing a 2-fold AUC increase: high-throughput method from IC50 values
human CYP3A4 [5] = biological target: T1, human CYP3A4; test: Time-dependent inactivation kinetics of human CYP3A4; assay type: in vitro ADME
Procedure, shortened: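 Recombinant CYP3A4 was pre-incubated with NADPH and test compound (DMSO vehicle) for varying times, and residual NFO was measured. K_app is the slope of ln % remaining activity versus time. k_inact and K_I came from nonlinear fit of K_app = k_inact·I/(I+K_I), with double-reciprocal starting values. The partition ratio came from titrating remaining activity after 30-min incubation against inhibitor:CYP3A4 molar ratio. […] Means of three determinations.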

[6] = system: nifedipine oxidation (NFO) activities in rat hepatic microsomes; assay type: in vitro ADME; conditions: read-out: IC50, NFO activity, Liver; ingredient; 10-min NADPH-fortified pre-incubation
human CYP3A4 [7] = biological target: T1, human CYP3A4; test: Dialysis experiment, remaining NFO activity; assay type: in vitro ADME; conditions: 30-min NADPH-fortified pre-incubation
Procedure, shortened: (§1)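 E. coli membranes co-expressing human CYP3A4 and CPR (20 nM) were incubated 30 min at 37 °C with 3–20 μM test compound and an NADPH-generating system (pH 7.4), with DMSO vehicle controls. They were dialysed (10 kDa) at 4 °C against phosphate/0.1 mM EDTA with three 30-min buffer changes. […] Means of three determinations.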

[8] = biological target: T2, NADPH-P450 reductase (CPR) (Homo sapiens, UniProt P16435); test: Dialysis experiment, CPR activity; assay type: in vitro ADME; conditions: recombinant CYP3A4 system
T2 sequence (P16435 1-677): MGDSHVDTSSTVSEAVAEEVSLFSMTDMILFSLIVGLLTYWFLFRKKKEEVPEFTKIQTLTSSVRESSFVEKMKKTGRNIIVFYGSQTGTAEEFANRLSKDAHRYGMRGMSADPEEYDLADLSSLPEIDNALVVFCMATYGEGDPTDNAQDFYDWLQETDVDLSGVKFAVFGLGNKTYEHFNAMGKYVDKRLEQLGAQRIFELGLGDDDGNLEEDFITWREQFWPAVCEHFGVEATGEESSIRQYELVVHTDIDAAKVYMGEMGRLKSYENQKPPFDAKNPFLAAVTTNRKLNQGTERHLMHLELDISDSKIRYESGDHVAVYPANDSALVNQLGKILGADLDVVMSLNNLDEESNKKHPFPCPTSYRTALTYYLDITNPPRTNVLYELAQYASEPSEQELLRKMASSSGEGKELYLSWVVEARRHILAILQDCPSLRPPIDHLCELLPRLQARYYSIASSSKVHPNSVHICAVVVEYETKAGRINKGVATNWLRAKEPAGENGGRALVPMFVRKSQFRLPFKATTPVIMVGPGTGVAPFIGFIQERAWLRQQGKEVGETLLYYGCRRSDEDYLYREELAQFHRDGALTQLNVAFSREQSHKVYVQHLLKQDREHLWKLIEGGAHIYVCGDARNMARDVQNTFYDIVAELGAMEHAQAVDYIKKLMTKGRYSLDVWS
Procedure, shortened: as §1

[9] = system: nifedipine oxidation (NFO) activities in rat intestinal microsomes; assay type: in vitro ADME; conditions: read-out: IC50, NFO activity, Intestine; ingredient; 10-min NADPH-fortified pre-incubation
[10] = Literature pharmacokinetics of herbal ingredients in rats; assay type: in vivo; conditions: SMS once daily, estimated from half-life
[11] = linear regression of double reciprocal plots (r = 0.97)
[12] = nonlinear regression analysis (r = 0.98)
[13] = IC50(+), 10-min NADPH-fortified pre-incubation
[14] = IC50(−), without pre-incubation
[15] = rats treated with 8 g/kg lyophilized SMS

IC50 [1]: > 100 µM
inhibition at 100 µM [1]: ≤ 50%
SMILES: COc1cc(C[C@H]2C(=O)OC[C@@H]2Cc2ccc(OC)c(OC)c2)ccc1O [Arctigenin]

SMILES: CC(C)=CCC/C(C)=C/COc1c2ccoc2cc2oc(=O)ccc12 [Bergamottin, bergamottin, reference compound]
tmax ([2]; rats): 0.5 h

SMILES: COC(=O)c1c(C)nc(C)c(C(=O)OC)c1-c1ccccc1[N+](=O)[O-] [Dehydronifedipine]
AUC0−t of dehydronifedipine [3]: 100 ± 10 ng·h/mL
AUC0−∞ of dehydronifedipine [3]: 130 ± 10 ng·h/mL
Cmax of dehydronifedipine [3]: 40 ± 10 ng/mL
t1/2 of dehydronifedipine [3]: 2.36 ± 0.33 h
tmax of dehydronifedipine [3]: 0.54 ± 0.10 h

IC50 [1]: > 100 µM
SMILES: CC(C)=CCC[C@](C)(O[C@@H]1O[C@H](CO[C@@H]2O[C@H](CO)[C@@H](O)[C@H](O)[C@H]2O)[C@@H](O)[C@H](O)[C@H]1O)[C@H]1CC[C@]2(C)[C@@H]1[C@H](O)C[C@@H]1[C@@]3(C)CC[C@H](O[C@@H]4O[C@H](CO)[C@@H](O)[C@H](O)[C@H]4O[C@@H]4O[C@H](CO)[C@@H](O)[C@H](O)[C@H]4O)C(C)(C)[C@@H]3CC[C@]12C [Ginsenoside Rb1, ginsenoside Rb1]

IC50 [1]: 80.2 ± 33.3 µM
SMILES: CC(C)=CCC[C@](C)(O[C@@H]1O[C@H](CO)[C@@H](O)[C@H](O)[C@H]1O)[C@H]1CC[C@]2(C)[C@@H]1[C@H](O)C[C@@H]1[C@@]3(C)CC[C@H](O[C@@H]4O[C@H](CO)[C@@H](O)[C@H](O)[C@H]4O[C@@H]4O[C@H](CO)[C@@H](O)[C@H](O)[C@H]4O)C(C)(C)[C@@H]3CC[C@]12C [Ginsenoside Rd, ginsenoside Rd]

IC50 (human CYP3A4 [4]; 10-min NADPH-fortified pre-incubation): 17.4 ± 2.1 µM
IC50 (human CYP3A4 [4]; without pre-incubation): 36.5 ± 7 µM
Predicted threshold of unbound inhibitor concentration causing a 2-fold AUC increase (human CYP3A4 [4]): 45.0 nM
partition ratio (human CYP3A4 [5]; 30 min incubation, molar ratio metabolized per CYP3A4 inactivated): 54
turnover number (human CYP3A4 [5]; 30 min incubation, titration of remaining NFO activity): 55
apparent KI (human CYP3A4 [5]; [11]): 9.1 µM
kinact (human CYP3A4 [5]; [11]): 0.058 min⁻¹
apparent KI (human CYP3A4 [5]; [12]): 13.3 ± 5.9 µM
kinact (human CYP3A4 [5]; [12]): 0.068 ± 0.009 min⁻¹
predicted threshold for causing a 2-fold increase in AUC (human CYP3A4 [5]; using inhibition constants (inactivation kinetics)): 79.7 nM
IC50 [6]: 16.8 ± 2.6 µM
inhibition of NFO after dialysis (human CYP3A4 [7]): could not be restored
CPR activity before or after dialysis [8]: not affected
IC50 [9]: 11.6 ± 0.7 µM
SMILES: Cc1c(O)c(C)c2c(c1O)C(=O)[C@H](Cc1ccc3c(c1)OCO3)CO2 [Methylophiopogonanone A, methylophiopogonanone A]
Ratio IC50(+)/IC50(−) (human CYP3A4 [4]): 0.48
half-life ([2]; rats treated with Qingzao Jiufei decoction (4.6 g/kg)): 8 to 9 h

IC50 [6]: > 100 µM
IC50 [9]: > 100 µM
SMILES: C[C@@H]1CC[C@@]2(OC1)O[C@H]1C[C@H]3[C@@H]4CC=C5C[C@@H](O)C[C@@H](O[C@@H]6O[C@H](C)[C@H](O)[C@H](O[C@@H]7OC[C@@H](O)[C@H](O)[C@H]7O)[C@H]6O[C@@H]6O[C@@H](C)[C@H](O)[C@@H](O)[C@H]6O)[C@]5(C)[C@H]4CC[C@]3(C)[C@H]1[C@@H]2C [Ophiopogonin D, ophiopogonin D]

IC50 [1]: > 100 µM
SMILES: CC1(C)CCC[C@](C)([C@H]2CC[C@]3(C)[C@@H]2[C@H](O)C[C@@H]2[C@@]4(C)CC[C@H](O)C(C)(C)[C@@H]4[C@@H](O)C[C@]23C)O1 [Panaxatriol, panaxatriol]

IC50 [6]: > 100 µM
IC50 [9]: > 100 µM
SMILES: CC(C)=CCC[C@](C)(O)[C@H]1CC[C@]2(C)[C@@H]1[C@H](O)C[C@@H]1[C@@]3(C)CC[C@H](O)C(C)(C)[C@@H]3[C@@H](O)C[C@]12C [Protopanaxatriol, protopanaxatriol]

IC50 [1]: > 100 µM
inhibition at 100 µM [1]: ≤ 50%
SMILES: C[C@@H]1CC[C@@]2(OC1)O[C@H]1C[C@H]3[C@@H]4CC=C5C[C@@H](O)C[C@@H](O)[C@]5(C)[C@H]4CC[C@]3(C)[C@H]1[C@@H]2C [Ruscogenin, ruscogenin]

IC50 (human CYP3A4 [4]; [13]): 1.5 ± 0.2 µM
IC50 (human CYP3A4 [4]; [14]): 6.1 ± 1.4 µM
Predicted threshold of unbound inhibitor concentration causing a 2-fold AUC increase (human CYP3A4 [4]): 7.69 nM
IC50 [9]: 8.9 ± 1.4 µM
SMILES: COc1cc2c(c(OC)c1OC)-c1c(cc3c(c1OC)OCO3)CC(C)C(C)C2 (centres unmarked) [Schisandrin B]
Ratio IC50(+)/IC50(−) (human CYP3A4 [4]): 0.25
tmax ([2]; SMS (8 g/kg)-treated rats): 1.6 h
tmax ([2]; Schisandra Fructus extract (5 g/kg)-treated rats): 4.1 h
half-life [2, 15]: 7 h
Cmax [2]: 28.6 nM

time required for accumulating to reach the steady-state [10]: at least 8 days
IC50 (human CYP3A4 [4]; [13]): 0.06 ± 0.01 µM
IC50 (human CYP3A4 [4]; [14]): 0.17 ± 0.05 µM
Predicted threshold of unbound inhibitor concentration causing a 2-fold AUC increase (human CYP3A4 [4]): 0.34 nM
SMILES: COc1cc2c(c(OC)c1OC)-c1c(cc3c(c1OC)OCO3)C[C@H](C)[C@](C)(O)[C@H]2OC(=O)c1ccccc1 [Schisantherin A, schisantherin A]
Ratio IC50(+)/IC50(−) (human CYP3A4 [4]): 0.35
tmax ([2]; SMS (8 g/kg)-treated rats): 2.3 h
half-life [2, 15]: 30 h
Cmax [2]: 7.1 nM
